In ChEMBL document CHEMBL3098054, “The synthesis of novel taxoids for oral administration” (Bioorg Med Chem, 2014):

Columns and labels:
[1] = test system: Caco-2; test: (§1) Efflux ratio of apparent permeability from basolateral to apical side over apical to basolateral side in human Caco2 cells at 10 uM after 90 mins by LC-MS/MS analysis; assay type: ADME, cell-based; conditions: caco-2, 1.5 h, 10 µM
Method in brief: (§2)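 Caco-2 cells cultured 21 days on 24-well inserts, TEER >250 Ω·cm². Monolayers pre-incubated in HBSS pH 7.4 at 37 °C. Compound added to the donor side at 10 µM, 37 °C, 5% CO₂, 90 min, in the A-to-B and B-to-A directions. Donor and receiver levels measured by LC-MS/MS. Papp calculated from receiver amount, membrane area 0.7 cm², time and initial donor concentration. Efflux ratio = B–A/A–B.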

[2] = test system: Caco-2; test: (§3) Apparent permeability from basolateral to apical side in human Caco2 cells at 10 uM after 90 mins by LC-MS/MS analysis; assay type: ADME, cell-based; conditions: caco-2, 1.5 h, 10 µM
[3] = test system: Caco-2; test: (§4) Apparent permeability from apical to basolateral side in human Caco2 cells at 10 uM after 90 mins by LC-MS/MS analysis; assay type: ADME, cell-based; conditions: caco-2, 1.5 h, 10 µM
[4] = test system: MCF7; test: Cytotoxicity against human MCF7 cells after 72 hrs by MTT assay; assay type: functional, cell-based; conditions: MCF7, 72 h
Method in brief: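 MCF-7 cells exposed to compound for 72 h and read by MTT. At least six replicate wells per assay, run on three separate occasions. IC₅₀ given as mean with standard deviation.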

[5] = test system: HeLa; test: Cytotoxicity against human HeLa cells at 1 uM after 72 hrs by MTT assay; assay type: functional; conditions: read-out: GI
Method in brief: (§5)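 Cells plated at 2000–5000/well, attached overnight at 37 °C. DMSO stocks (100 mM) serially diluted in medium to a final 1 µM, tested in duplicate wells. Exposure 72 h at 37 °C, 5% CO₂. MTT (5 mg/mL, 10 µL) added for 4 h. Lysis in 10% SDS / 5% isopropanol / 0.012 N HCl, then OD read at 580–680 nm.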

[6] = biological target: ATP-dependent translocase ABCB1 (Homo sapiens, UniProt P08183); test: Inhibition of MDR1 (unknown origin) expressed in MDCK cells at 10 uM after 90 mins; assay type: ADME, cell-based; conditions: 1.5 h
Method in brief: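 P-gp inhibition measured as digoxin bidirectional transport across MDCK-MDR1 monolayers at 37 °C in HBSS pH 7.4, with test compound present at 10 µM. Read-out is the change in digoxin efflux ratio, Papp(B–A)/Papp(A–B).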

[7] = test system: MDR1; test: Efflux ratio of apparent permeability from basolateral to apical side over apical to basolateral side in MDCK cells expressing MDR1 at 5 uM after 90 mins; assay type: ADME, cell-based, Canis lupus familiaris; conditions: dog
Method in brief: (§6)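 MDCK-MDR1 monolayers grown on polycarbonate filter Transwells, confluent 5 days after seeding, TEER >1000 Ω·cm² before use. MDCK-WT cells plated at 5.0 × 10⁴ cells/well and used after 6 days at TEER >200 Ω·cm². Transport run at 37 °C in HBSS pH 7.4 for 90 min, in both directions. Lucifer yellow permeability and TEER change served as monolayer integrity checks. Efflux ratio = Papp(B–A)/Papp(A–B).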

[8] = test system: MDR1; test: Apparent permeability from basolateral to apical side in MDCK cells expressing MDR1 at 5 uM after 90 mins; assay type: ADME, cell-based, Canis lupus familiaris; conditions: dog; method in brief: as §6
[9] = test system: MDR1; test: Apparent permeability from apical to basolateral side in MDCK cells expressing MDR1 at 5 uM after 90 mins; assay type: ADME, cell-based, Canis lupus familiaris; conditions: dog; method in brief: as §6
[10] = Efflux ratio of apparent permeability from basolateral to apical side over apical to basolateral side in wild-type MDCK cells at 5 uM after 90 mins; assay type: ADME, cell-based, Canis lupus familiaris; conditions: dog; method in brief: as §6
[11] = Apparent permeability from basolateral to apical side in wild-type MDCK cells at 5 uM after 90 mins; assay type: ADME, cell-based, Canis lupus familiaris; conditions: dog; method in brief: as §6
[12] = as §1; assay type: ADME, cell-based, Caco-2; conditions: Caco-2; method in brief: as §2
[13] = as §3; assay type: ADME, cell-based, Caco-2; conditions: Caco-2
[14] = as §4; assay type: ADME, cell-based, Caco-2; conditions: Caco-2
[15] = Apparent permeability from apical to basolateral side in wild-type MDCK cells at 5 uM after 90 mins; assay type: ADME, cell-based, Canis lupus familiaris; conditions: dog; method in brief: as §6
[16] = test system: HL-60; test: Cytotoxicity against human HL60 cells at 1 uM after 72 hrs by MTT assay; assay type: functional; conditions: HL-60, 72 h, read-out: GI; method in brief: as §5
[17] = test system: DU-145; test: Cytotoxicity against human DU145 cells at 1 uM after 72 hrs by MTT assay; assay type: functional; conditions: DU-145, 72 h, read-out: GI; method in brief: as §5
[18] = test system: HT-29; test: Cytotoxicity against human HT-29 cells at 1 uM after 72 hrs by MTT assay; assay type: functional; conditions: HT-29, 72 h, read-out: GI; method in brief: as §5
[19] = test system: A-375; test: Cytotoxicity against human A375 cells at 1 uM after 72 hrs by MTT assay; assay type: functional; conditions: A-375, 72 h, read-out: GI
Method in brief: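 Cells plated at 2000–5000/well, attached overnight at 37 °C. DMSO stocks (100 mM) serially diluted in medium to a final 1 µM, tested in duplicate wells. MTT (5 mg/mL, 10 µL) added for 4 h. Lysis in 10% SDS / 5% isopropanol / 0.012 N HCl, then OD read at 580–680 nm.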

[20] = test system: MCF7; test: Cytotoxicity against human MCF7 cells at 1 uM after 72 hrs by MTT assay; assay type: functional; conditions: MCF7, 72 h, read-out: GI; method in brief: as §5
[21] = test system: NCI-H460; test: Cytotoxicity against human NCI-H460 cells at 1 uM after 72 hrs by MTT assay; assay type: functional; conditions: NCI-H460, 72 h, read-out: GI; method in brief: as §5
[22] = test system: A2780; test: Cytotoxicity against human A2780 cells at 1 uM after 72 hrs by MTT assay; assay type: functional; conditions: A2780, 72 h, read-out: GI; method in brief: as §5

Chain of ATP-dependent translocase ABCB1 (P08183 whole entry): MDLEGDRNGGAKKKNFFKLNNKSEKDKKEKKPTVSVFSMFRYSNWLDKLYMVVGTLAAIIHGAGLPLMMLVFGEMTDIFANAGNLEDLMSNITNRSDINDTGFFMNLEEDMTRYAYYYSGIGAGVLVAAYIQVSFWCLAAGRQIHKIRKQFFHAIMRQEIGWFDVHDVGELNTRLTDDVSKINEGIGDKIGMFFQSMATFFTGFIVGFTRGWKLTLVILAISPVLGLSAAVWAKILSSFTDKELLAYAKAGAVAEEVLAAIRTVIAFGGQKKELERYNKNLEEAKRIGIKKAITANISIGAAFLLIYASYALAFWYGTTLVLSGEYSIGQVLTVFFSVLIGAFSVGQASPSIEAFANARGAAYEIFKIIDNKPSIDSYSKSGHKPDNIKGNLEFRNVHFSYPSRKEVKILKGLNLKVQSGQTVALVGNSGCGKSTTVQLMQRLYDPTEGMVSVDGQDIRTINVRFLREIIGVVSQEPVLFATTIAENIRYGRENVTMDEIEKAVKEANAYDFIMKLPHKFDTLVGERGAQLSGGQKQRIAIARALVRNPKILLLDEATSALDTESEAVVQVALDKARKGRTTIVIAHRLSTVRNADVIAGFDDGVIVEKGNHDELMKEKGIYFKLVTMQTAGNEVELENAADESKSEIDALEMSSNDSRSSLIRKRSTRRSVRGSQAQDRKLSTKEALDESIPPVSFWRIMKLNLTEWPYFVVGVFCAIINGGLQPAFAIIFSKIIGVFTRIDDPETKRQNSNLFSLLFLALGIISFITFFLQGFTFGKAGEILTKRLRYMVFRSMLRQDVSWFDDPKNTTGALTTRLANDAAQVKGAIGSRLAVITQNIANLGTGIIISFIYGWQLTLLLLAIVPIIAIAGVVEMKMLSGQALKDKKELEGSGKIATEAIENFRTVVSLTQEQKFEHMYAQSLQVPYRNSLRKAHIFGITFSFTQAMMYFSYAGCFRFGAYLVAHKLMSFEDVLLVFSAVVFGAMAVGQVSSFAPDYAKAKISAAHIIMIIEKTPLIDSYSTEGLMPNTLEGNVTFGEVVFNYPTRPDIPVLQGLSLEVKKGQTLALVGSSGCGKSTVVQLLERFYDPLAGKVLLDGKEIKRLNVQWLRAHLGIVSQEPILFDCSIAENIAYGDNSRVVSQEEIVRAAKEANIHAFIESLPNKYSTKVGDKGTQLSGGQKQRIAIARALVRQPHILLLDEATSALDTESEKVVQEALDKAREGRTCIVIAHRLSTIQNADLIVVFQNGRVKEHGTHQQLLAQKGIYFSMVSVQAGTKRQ

| SMILES | Ratio [1] | Papp [2] [×10⁻⁶ cm/s] | Papp [3] [×10⁻⁶ cm/s] | IC50 [4] [nM] | inhibition of growth at 1 µM [5] [%] | inhibition (INH) [6] | efflux ratio at 1.5 h, 5 µM [7] | Papp B→A at 1.5 h, 5 µM [8] [×10⁻⁶ cm/s] | Papp A→B at 1.5 h, 5 µM [9] [×10⁻⁶ cm/s] | efflux ratio at 1.5 h, 5 µM [10] | Papp B→A at 1.5 h, 5 µM [11] [×10⁻⁶ cm/s] | efflux ratio at 1.5 h, 10 µM [12] | Papp B→A at 1.5 h, 10 µM [13] [×10⁻⁶ cm/s] | Papp A→B at 1.5 h, 10 µM [14] [×10⁻⁶ cm/s] | Papp A→B at 1.5 h, 5 µM [15] [×10⁻⁶ cm/s] | other results |
| --- | --- | --- | --- | --- | --- | --- | --- | --- | --- | --- | --- | --- | --- | --- | --- | --- |
| CO[C@H]1C(=O)[C@]2(C)[C@@H](OC(=O)N(C)C)C[C@H]3OC[C@@]3(OC(C)=O)[C@H]2[C@H](OC(=O)c2ccccc2)[C@]2(O)C[C@H](OC(=O)[C@H](O)[C@H](CC(C)C)NC(=O)OC(C)(C)C)C(C)=C1C2(C)C | 1.59 | 30.9 | 10.7 | 13.3 | 102 | – | – | – | – | – | – | – | – | – | – | – |
| CO[C@H]1C[C@H]2OC[C@@]2(OC(C)=O)[C@H]2[C@H](OC(=O)c3ccccc3)[C@]34OC(=O)O[C@H]3[C@H](OC(=O)[C@H](O)[C@@H](NC(=O)OC(C)(C)C)c3ccccc3)C(C)=C([C@@H](OC(=O)N(C)C)C(=O)[C@]12C)C4(C)C | – | – | – | 7.93 | – | Active | 10.1 | 6.38 | 0.63 | 2.13 | 2.99 | 2.04 | 33.5 | 16.4 | 1.4 | – |
| CC(=O)O[C@H]1C(=O)[C@@]2(C)[C@H]([C@H](OC(=O)c3ccccc3)[C@]3(O)C[C@H](OC(=O)[C@H](O)[C@@H](NC(=O)c4ccccc4)c4ccccc4)C(C)=C1C3(C)C)[C@]1(OC(C)=O)CO[C@@H]1C[C@@H]2O [PACLITAXEL] | – | – | – | 7.05 | – | Not Active | 334 | 44.1 | 0.13 | 344 | 29.8 | 34.4 | 33.4 | 0.97 | 0.09 | – |
| CO[C@H]1C(=O)[C@]2(C)[C@@H](OC(=O)N(C)C)C[C@H]3OC[C@@]3(OC(C)=O)[C@H]2[C@H](OC(=O)c2ccccc2)[C@]2(O)C[C@H](OC(=O)[C@H](O)[C@@H](NC(=O)OC(C)(C)C)c3ccccc3)C(C)=C1C2(C)C | 1.73 | 26 | 10.6 | 9.63 | 103 | Active | 10.1 | 5.26 | 0.52 | 2.28 | 3.17 | – | – | – | 1.39 | inhibition of growth at 1 µM [16]: 97.8%; inhibition of growth at 1 µM [17]: 87.5%; inhibition of growth at 1 µM [18]: 89.8%; inhibition of growth at 1 µM [19]: 90.4%; inhibition of growth at 1 µM [20]: 102%; inhibition of growth at 1 µM [21]: 86.6%; inhibition of growth at 1 µM [22]: 95.8% |
